Experimental data as given in ChEMBL document CHEMBL2016480, “Structure-based ligand design of novel bacterial RNA polymerase inhibitors” (ACS Med Chem Lett, 2011).
≈ marks a conversion by molar mass, not a printed value.

Assays:
[1] = Inhibition of Escherichia coli DNA dependent RNA polymerase after 2 hrs by SYBR Green-based spectrophotometric analysis
How it was run: (§1)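 In vitro transcription assay with E. coli RNA polymerase on a Kool NC-45 RNAP template. Activity was reported as IC50 or as percentage inhibition at 100 μM compound.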

[2] = Inhibition of malate dehydrogenase at 100 uM
How it was run: (§2)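 Counter-screens for promiscuous inhibition using malate dehydrogenase and chymotrypsin enzyme assays. Activity was reported as percentage inhibition at 100 μM compound.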

Saccharomyces cerevisiae = experiment: Inhibition of yeast RNA polymerase 2 at 100 uM
How it was run: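 Selectivity assay against yeast RNA polymerase II. Activity was reported as percentage inhibition at 100 μM compound.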

[3] = Inhibition of chymotrypsin at 100 uM; how it was run: as §2
Staphylococcus aureus [4] = experiment: Antibacterial activity against Staphylococcus aureus SH1000 expressing rsbU gene; assay type: functional
How it was run: (§3)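 MICs by standard susceptibility testing per British Society for Antimicrobial Chemotherapy guidelines, run in triplicate. For the PMBN lines, tests were repeated with polymyxin B nonapeptide added as an outer-membrane permeabilizer.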

Bacillus subtilis [5] = experiment: Antibacterial activity against Bacillus subtilis 1S34; assay type: functional; how it was run: as §3
Escherichia coli [6] = experiment: Antibacterial activity against Escherichia coli 1411 expressing lacI3, lacZ118, proB, trp, nalA, rpsL; assay type: functional; how it was run: as §3
Escherichia coli [7] = experiment: Antibacterial activity against kanamycin-resistant,acrAB::Tn903 deficient Escherichia coli SM1411 expressing lacI3, lacZ118, proB, trp, nalA, rpsL; assay type: functional
Staphylococcus aureus [8] = experiment: Antibacterial activity against Staphylococcus aureus SH1000 expressing rsbU gene in the presence of polymyxin B nonapeptide; assay type: functional; how it was run: as §3
Bacillus subtilis [9] = experiment: Antibacterial activity against Bacillus subtilis 1S34 in the presence of polymyxin B nonapeptide; assay type: functional; how it was run: as §3
Escherichia coli [10] = experiment: Antibacterial activity against Escherichia coli 1411 expressing lacI3, lacZ118, proB, trp, nalA, rpsL in the presence of polymyxin B nonapeptide; assay type: functional; how it was run: as §3
Escherichia coli [11] = experiment: Antibacterial activity against kanamycin-resistant,acrAB::Tn903 deficient Escherichia coli SM1411 expressing lacI3, lacZ118, proB, trp, nalA, rpsL in the presence of polymyxin B nonapeptide; assay type: functional
Escherichia coli [12] = experiment: Inhibition of Escherichia coli DNA dependent RNA polymerase at 100 uM after 2 hrs by SYBR Green-based spectrophotometric analysis; how it was run: as §1
Staphylococcus aureus [13] = experiment: Antibacterial activity against Staphylococcus aureus; assay type: functional
[14] = Inhibition of DNA dependent RNA polymerase
[15] = Inhibition of Escherichia coli DNA dependent RNA polymerase assessed as inhibition of [14C]UTP incorporation after 15 mins by liquid scintillation counting

Structure (SMILES) | IC50 [1] | inhibition [2] | inhibition (Saccharomyces cerevisiae) | inhibition [3] | MIC (Staphylococcus aureus [4]) | MIC (Bacillus subtilis [5]) | MIC (Escherichia coli [6]) | MIC (Escherichia coli [7]) | MIC (Staphylococcus aureus [8]) | MIC (Bacillus subtilis [9]) | MIC (Escherichia coli [10]) | MIC (Escherichia coli [11]) | inhibition (Escherichia coli [12]) | MIC (Staphylococcus aureus [13]) | IC50 [14] | IC50 [15]
N#Cc1ccc(C(=O)Nc2ccc(-n3ccnc3)nc2)cc1 | 7.2 µM | 0.6% | 17.6% | 1.8% | > 256 µg/mL | > 256 µg/mL | > 256 µg/mL | > 256 µg/mL | > 256 µg/mL | > 256 µg/mL | > 256 µg/mL | > 256 µg/mL | – | – | – | –
O=C(O)c1ccc(C(=O)Nc2ccc(-n3ccnc3)nc2)cc1 | – | – | – | – | > 256 µg/mL | > 256 µg/mL | > 256 µg/mL | > 256 µg/mL | > 256 µg/mL | > 256 µg/mL | > 256 µg/mL | > 256 µg/mL | 0% | – | – | –
NS(=O)(=O)c1ccc(C(=O)Nc2ccc(-c3ccco3)nc2)cc1 | – | – | – | – | > 256 µg/mL | > 256 µg/mL | > 256 µg/mL | > 256 µg/mL | > 256 µg/mL | > 256 µg/mL | > 256 µg/mL | > 256 µg/mL | 12.9% | – | – | –
O=C(Nc1ccc(-n2cncn2)nc1)c1ccc(C(F)(F)F)cc1 | – | – | – | – | > 256 µg/mL | > 256 µg/mL | > 256 µg/mL | > 256 µg/mL | > 256 µg/mL | > 256 µg/mL | > 256 µg/mL | > 256 µg/mL | 5.9% | – | – | –
NS(=O)(=O)c1ccc(NC(=O)c2ccc(-n3cncn3)nc2)cc1 | – | – | – | – | > 256 µg/mL | > 256 µg/mL | > 256 µg/mL | > 256 µg/mL | > 256 µg/mL | > 256 µg/mL | > 256 µg/mL | > 256 µg/mL | 0% | – | – | –
NC(=O)c1ccc(C(=O)Nc2ccc(-n3ccnc3)nc2)cc1 | 11.9 µM | 0% | 10.5% | 0.1% | > 256 µg/mL | > 256 µg/mL | > 256 µg/mL | > 256 µg/mL | > 256 µg/mL | > 256 µg/mL | > 256 µg/mL | > 256 µg/mL | – | – | – | –
NS(=O)(=O)c1ccc(C(=O)Nc2ccc(-n3cncn3)nc2)cc1 | 13.7 µM | 1.4% | 9.3% | 0.6% | > 256 µg/mL | > 256 µg/mL | > 256 µg/mL | > 256 µg/mL | > 256 µg/mL | > 256 µg/mL | > 256 µg/mL | > 256 µg/mL | – | – | – | –
CS(=O)(=O)c1ccc(C(=O)Nc2ccc(-n3cncn3)nc2)cc1 | – | – | – | – | > 256 µg/mL | > 256 µg/mL | > 256 µg/mL | > 256 µg/mL | > 256 µg/mL | > 256 µg/mL | > 256 µg/mL | > 256 µg/mL | 0% | – | – | –
N#Cc1ccc(C(=O)Nc2ccc(-c3ccccc3)nc2)cc1 | – | – | – | – | > 256 µg/mL | > 256 µg/mL | > 256 µg/mL | > 256 µg/mL | > 256 µg/mL | > 256 µg/mL | > 256 µg/mL | > 256 µg/mL | 10.9% | – | – | –
NS(=O)(=O)c1ccc(C(=O)Nc2cccnc2)cc1 | – | – | – | – | > 256 µg/mL | > 256 µg/mL | > 256 µg/mL | > 256 µg/mL | > 256 µg/mL | > 256 µg/mL | > 256 µg/mL | > 256 µg/mL | 0% | – | – | –
O=C(Nc1ccc(-n2cncn2)nc1)c1ccccc1 | – | – | – | – | > 256 µg/mL | > 256 µg/mL | > 256 µg/mL | > 256 µg/mL | > 256 µg/mL | > 256 µg/mL | > 256 µg/mL | > 256 µg/mL | 0% | – | – | –
CCCC/C(C)=C/C=C(\C)C(=O)c1c(O)cc(CCC/C=C/NC(=O)OC)oc1=O [DESMETHYL MYXOPYRONIN B] | – | – | – | – | > 256 µg/mL | > 256 µg/mL | > 256 µg/mL | > 256 µg/mL | > 256 µg/mL | > 256 µg/mL | > 256 µg/mL | > 256 µg/mL | – | 4 µg/mL (≈ 9.58 µM) | 0.34 µM | –
NS(=O)(=O)c1ccc(C(=O)Nc2cnc3ccccc3c2)cc1 | – | – | – | – | > 256 µg/mL | > 256 µg/mL | > 256 µg/mL | > 256 µg/mL | > 256 µg/mL | > 256 µg/mL | > 256 µg/mL | > 256 µg/mL | 0% | – | – | –
NS(=O)(=O)c1ccc(C(=O)Nc2ccc(N3CCCC3)nc2)cc1 | – | – | – | – | > 256 µg/mL | > 256 µg/mL | > 256 µg/mL | > 256 µg/mL | > 256 µg/mL | > 256 µg/mL | > 256 µg/mL | > 256 µg/mL | 17.9% | – | – | –
N#Cc1ccc(C(=O)Nc2cnc3ccccc3c2)cc1 | – | – | – | – | > 256 µg/mL | > 256 µg/mL | > 256 µg/mL | > 256 µg/mL | > 256 µg/mL | > 256 µg/mL | > 256 µg/mL | > 256 µg/mL | 0% | – | – | –
NC(=O)c1ccc(C(=O)Nc2ccc(-n3cncn3)nc2)cc1 | 9.9 µM | 0% | 5.2% | 1.5% | > 256 µg/mL | > 256 µg/mL | > 256 µg/mL | > 256 µg/mL | > 256 µg/mL | > 256 µg/mL | > 256 µg/mL | > 256 µg/mL | – | – | – | –
COC(=O)c1ccc(C(=O)Nc2ccc(-n3ccnc3)nc2)cc1 | – | – | – | – | > 256 µg/mL | > 256 µg/mL | > 256 µg/mL | > 256 µg/mL | > 256 µg/mL | > 256 µg/mL | > 256 µg/mL | > 256 µg/mL | 0% | – | – | –
NS(=O)(=O)c1ccc(C(=O)Nc2ccc(-n3ccnc3)nc2)cc1 | 18.9 µM | 0.5% | 14.7% | 0% | > 256 µg/mL | > 256 µg/mL | > 256 µg/mL | > 256 µg/mL | > 256 µg/mL | > 256 µg/mL | > 256 µg/mL | > 256 µg/mL | – | – | – | –
NS(=O)(=O)c1ccc(C(=O)Nc2ccc(N3CCOCC3)nc2)cc1 | – | – | – | – | > 256 µg/mL | > 256 µg/mL | > 256 µg/mL | > 256 µg/mL | > 256 µg/mL | > 256 µg/mL | > 256 µg/mL | > 256 µg/mL | 0% | – | – | –
NS(=O)(=O)c1ccc(C(=O)Nc2ccc(OCc3ccccn3)nc2)cc1 | 151 µM | – | – | – | > 256 µg/mL | > 256 µg/mL | > 256 µg/mL | > 256 µg/mL | > 256 µg/mL | > 256 µg/mL | > 256 µg/mL | > 256 µg/mL | – | – | – | –
CCCC/C(C)=C/C=C(\C)C(=O)c1c(O)cc([C@H](C)CC/C=C/NC(=O)OC)oc1=O [MYXOPYRONIN B] | 46.5 µM | – | – | – | > 256 µg/mL | > 256 µg/mL | > 256 µg/mL | > 256 µg/mL | > 256 µg/mL | > 256 µg/mL | > 256 µg/mL | > 256 µg/mL | – | 1 µg/mL (≈ 2.32 µM) | – | 0.92 µM
N#Cc1ccc(C(=O)Nc2ccc(-n3cncn3)nc2)cc1 | 9.9 µM | 0% | 12% | 0% | > 256 µg/mL | > 256 µg/mL | > 256 µg/mL | > 256 µg/mL | > 256 µg/mL | > 256 µg/mL | > 256 µg/mL | > 256 µg/mL | – | – | – | –
NS(=O)(=O)c1ccc(C(=O)Nc2ccc(-c3ccccc3)nc2)cc1 | – | – | – | – | > 256 µg/mL | > 256 µg/mL | > 256 µg/mL | > 256 µg/mL | > 256 µg/mL | > 256 µg/mL | > 256 µg/mL | > 256 µg/mL | 32.9% | – | – | –
